Source: ChEMBL document CHEMBL1137302 (J Med Chem, 2006)
The source made the active and inactive calls. The calls are words filed in the database; no cut-off is given here.

Columns and labels:
Rattus norvegicus [1] = assay: Blockade of ABT-670-induced erctogenic activity in rat at 1 umol/kg, ip; assay type: functional, organism-based
[2] = target: T1, D(4) dopamine receptor (Homo sapiens) (UniProt P21917); assay: Agonist activity at human D4.4 receptor in HEK293 cells coexpressing G-alpha-qo5 by FLIPR with relative to dopamine upto 10 uM; assay type: functional, cell-based
T1 sequence (whole entry): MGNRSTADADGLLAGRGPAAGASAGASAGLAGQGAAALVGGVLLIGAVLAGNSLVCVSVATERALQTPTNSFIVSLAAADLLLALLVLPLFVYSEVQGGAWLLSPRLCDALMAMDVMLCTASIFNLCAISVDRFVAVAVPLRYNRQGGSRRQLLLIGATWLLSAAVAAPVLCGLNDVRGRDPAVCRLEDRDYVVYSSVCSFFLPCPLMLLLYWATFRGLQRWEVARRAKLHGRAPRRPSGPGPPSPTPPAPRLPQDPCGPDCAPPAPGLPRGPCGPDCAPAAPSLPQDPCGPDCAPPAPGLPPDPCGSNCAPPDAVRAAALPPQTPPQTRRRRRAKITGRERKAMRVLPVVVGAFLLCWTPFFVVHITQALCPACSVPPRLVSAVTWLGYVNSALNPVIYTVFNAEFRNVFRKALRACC

Rattus norvegicus [3] = assay: Blockade of ABT-670-induced erctogenic activity in rat at 10 umol/kg, ip; assay type: functional, organism-based
Rattus norvegicus [4] = assay: Blockade of ABT-670-induced erctogenic activity in rat at 3 umol/kg, ip; assay type: functional, organism-based
D(4) dopamine receptor [5] = target: T2, D(4) dopamine receptor (Homo sapiens, UniProt P21917); assay: Agonist activity at human D4.4 receptor in HEK293 cells coexpressing G-alpha-qo5 by FLIPR; assay type: functional, cell-based
T2 sequence (P21917 whole entry): T1 sequence (whole entry)

[6] = target: T1, D(4) dopamine receptor (Homo sapiens); assay: Activity at human D4.4 receptor in HEK293 cells co-expressing Galphaqo5 by FLIPR; assay type: functional, cell-based; conditions: filed as agonist
Rattus norvegicus [7] = assay: Proerectile activity in rat measured as incidence of penile erection at 0.01 umol/kg, sc; assay type: functional
Summary of the method: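 Conscious male rats dosed subcutaneously. Penile erection incidence scored over 60 min after injection; values are % ± SEM, with significance tested against control.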

[8] = Bioavailability in Sprague-Dawley rat at 1 mg/kg, po; assay type: ADME, organism-based; conditions: in vivo
Summary of the method: (§1)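 Single 1 mg/kg dose given iv, sc or orally to Sprague-Dawley rats, dogs and monkeys; plasma concentrations followed over time (mean ± SEM, n = 3). Cmax, AUC, half-life, clearance and bioavailability calculated from the curves.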

Rattus norvegicus [9] = assay: Proerectile activity in rat measured as incidence of penile erection at 0.1 umol/kg, sc; assay type: functional
Summary of the method: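 Conscious male rats were given a single subcutaneous injection and observed for penile erections over the following 60 min. The read-out was the incidence of erections, expressed as % of animals ± SEM (n = 12–32 animals per group), with significance tested against controls. The value is the maximal incidence at the maximally effective dose.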

[10] = Half life in Sprague-Dawley rat at 1 mg/kg, sc; assay type: ADME, organism-based; parameters: dose 1 mg/kg, route subcutaneous; conditions: in vivo; summary of the method: as §1
D(4) dopamine receptor [11] = target: T2, D(4) dopamine receptor; assay: Displacement of [3H]A369508 from human D4 receptor expressed in HEK293 cell membrane; assay type: cell membranes
[12] = Bioavailability in Sprague-Dawley rat at 1 mg/kg, sc; assay type: ADME, organism-based; conditions: in vivo; summary of the method: as §1

O=C(CCCN1CCC(O)(c2ccc(Cl)cc2)CC1)c1ccc(F)cc1
Activity (Rattus norvegicus [1]): Active

O=C(CN1CCC(c2cccc[n+]2[O-])CC1)Nc1ccccn1
Activity [2]: inactive

O=c1[nH]c2ccccc2n1CCCN1CCC(n2c(=O)[nH]c3cc(Cl)ccc32)CC1
Activity (Rattus norvegicus [3]): inactive

CN1CCN(C2=Nc3cc(Cl)ccc3Nc3ccccc32)CC1
Activity (Rattus norvegicus [4]): Active

Cc1ccc([N+](=O)[O-])cc1NC(=O)CN1CCC(c2cccc[n+]2[O-])CC1
EC50 (D(4) dopamine receptor [5]): 0.134 µM
Activity [6]: Agonist
Activity (Rattus norvegicus [7]): 83%

Cc1cccc(NC(=O)CN2CCC(c3ccccn3)CC2)c1
EC50 (D(4) dopamine receptor [5]): 0.014 µM
Activity [6]: Agonist
bioavailability [8]: 0%
Activity (Rattus norvegicus [9]): 75%
half-life [10]: 42 min
Ki (D(4) dopamine receptor [11]): 0.008 µM
bioavailability [12]: 57%
